pEC50, pKi: −log10 of the molar value.
Key:
[1] = biological target: Muscarinic acetylcholine receptor; assay: In vitro binding affinity for muscarinic receptor by displacing [3H]quinuclidinyl benzilate binding on rat brain homogenate; assay type: tissue-based
How it was run: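 Two concentration–response curves, five concentrations covering 3 decades, triplicates. IC50 estimated from hand-drawn log concentration–response curves and converted to Ki with Cheng–Prusoff equation.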

[2] = biological target: Muscarinic acetylcholine receptor; assay: In vitro binding affinity for muscarinic receptor by displacing [3H]quinuclidinyl benzilate binding on rat brain stem homogenate.; assay type: tissue-based
How it was run: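 Two full curves, five test concentrations over 3 decades in triplicate. Hand-drawn log curves gave IC50; Ki by Cheng–Prusoff.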

[3] = biological target: Muscarinic acetylcholine receptor; assay: In vitro binding affinity for muscarinic receptor by displacing [3H]oxotremorine-M binding on rat brain homogenate.; assay type: tissue-based
How it was run: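 Duplicate full curves of five drug concentrations over 3 decades, triplicate points. IC50 taken from hand-drawn log curves; Ki via Cheng–Prusoff.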

[4] = biological target: T1, Muscarinic acetylcholine receptor M1 (Rattus norvegicus, UniProt P08482); assay: In vitro binding affinity for muscarinic M1 receptor by displacing [3H]pirenzepine binding on rat brain homogenate.; assay type: tissue-based
T1 sequence (P08482 whole entry): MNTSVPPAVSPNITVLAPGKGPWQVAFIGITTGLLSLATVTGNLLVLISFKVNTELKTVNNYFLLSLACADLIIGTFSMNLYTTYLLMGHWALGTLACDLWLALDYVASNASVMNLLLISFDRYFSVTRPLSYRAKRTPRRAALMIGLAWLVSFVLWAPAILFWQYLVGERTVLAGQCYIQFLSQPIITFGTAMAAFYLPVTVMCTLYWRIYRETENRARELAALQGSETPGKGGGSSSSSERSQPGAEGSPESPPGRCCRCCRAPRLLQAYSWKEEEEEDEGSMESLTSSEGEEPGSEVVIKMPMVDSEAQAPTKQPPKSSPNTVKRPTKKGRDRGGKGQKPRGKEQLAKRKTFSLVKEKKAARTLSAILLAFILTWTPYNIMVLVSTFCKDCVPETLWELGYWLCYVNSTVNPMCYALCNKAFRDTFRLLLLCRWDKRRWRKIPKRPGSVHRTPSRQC
How it was run: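 Two complete curves, five test concentrations spanning 3 decades, each in triplicate. IC50 read from hand-drawn log concentration–response curves, converted to Ki by Cheng–Prusoff.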

Rattus norvegicus [5] = species: Rattus norvegicus; assay: Ratio of binding affinity at [3H]quinuclidinyl benzilate binding on rat brain homogenate to [3H]- Oxotremorine-M binding on rat brain homogenate; assay type: functional
How it was run: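 Ago ratio computed as Ki from [³H]QNB binding to whole rat brain homogenate divided by Ki from [³H]oxotremorine-M binding to whole rat brain homogenate.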

Rattus norvegicus [6] = species: Rattus norvegicus; assay: Ratio of binding affinity at [3H]quinuclidinyl benzilate binding on rat brain stem homogenate to [3H]pirenzepine binding on rat brain homogenate
[7] = biological target: Muscarinic acetylcholine receptor M2 (Mus musculus) (UniProt Q9ERZ4); assay: In vivo determination of peripheral M2 receptor mediated tremor, cholinergic side effect
[8] = biological target: Muscarinic acetylcholine receptor M2 (Mus musculus) (UniProt Q9ERZ4); assay: In vivo determination of peripheral M2 receptor mediated salivation, cholinergic side effect
[9] = biological target: Muscarinic acetylcholine receptor M2 (Mus musculus) (UniProt Q9ERZ4); assay: In vivo determination of peripheral M2 receptor mediated hypothermia, cholinergic side effect
[10] = biological target: T1, Muscarinic acetylcholine receptor M1; assay: M1 agonist activity estimated by rat superior cervical ganglion depolarization; assay type: functional, tissue-based
[11] = biological target: Muscarinic acetylcholine receptor M2 (Cavia porcellus); assay: M2 agonist activity estimated by depression of isolated guinea pig left atrium

Structure (SMILES)	Ki [1]	Ki [2]	Ki [3]	pKi [4]	Ratio (Rattus norvegicus [5])	Ratio (Rattus norvegicus [6])	ED50 [7]	ED50 [8]	ED50 [9]	pEC50 [10]	pEC50 [11]
C#CCn1ncc(C2CCCNC2)n1 (racemic) [listing 1 of 2 here]	0.32 µM	0.13 µM	0.0025 µM	7.08							
C#CCn1ncc(C2CCCNC2)n1 (single isomer, unassigned; (+)) [listing 1 of 2 here]					44	0.2	32 µmol/kg	7 µmol/kg	23 µmol/kg		
CCCCn1nnc(C2=CCCN(C)C2)n1	0.081 µM	0.22 µM	0.005 µM	7.43	16	5.9					
Cn1nnc(C2CCCNC2)n1 (racemic)			0.033 µM	5.64							
C#CCn1ncc(C2CCCNC2)n1 (stereo in doubt; (-)-15c) [listing 1 of 2 here]					35	0.2	41 µmol/kg	20 µmol/kg	11 µmol/kg		
C#CCn1nnc(C2CCCNC2)n1 (racemic)			0.031 µM	6.59							
CCn1ncc(C2CCCNC2)n1 (racemic)	0.53 µM	0.28 µM	0.011 µM	6.59	48	1.1					
C#CCn1ncc(C2CCCNC2)n1 (racemic) [listing 2 of 2 here]					130	1.5	54 µmol/kg	8.1 µmol/kg	10 µmol/kg		
C=CCn1ncc(C2CCCNC2)n1 (stereo in doubt; (-)-15b) [listing 1 of 2 here]					14	1.8	> 130 µmol/kg	> 130 µmol/kg	> 130 µmol/kg		
CCCCn1ncc(C2=CCCN(C)C2)n1	0.048 µM	0.037 µM	0.0025 µM	7.89	19	2.8					
C=CCn1ncc(C2CCCNC2)n1 (stereo in doubt; (-)-15b) [listing 2 of 2 here]	0.53 µM	0.31 µM	0.037 µM	6.77						< 5.60	6.08
C#CCn1ncc(C2CCCNC2)n1 (stereo in doubt; (-)-15c) [listing 2 of 2 here]	0.27 µM		0.0078 µM	6.85							
CCn1nnc(C2=CCCN(C)C2)n1 [ALVAMELINE]	0.43 µM	0.34 µM	0.0092 µM	7.44			> 120 µmol/kg	> 120 µmol/kg	> 120 µmol/kg	≤ 5.70	
C#CCn1ncc(C2CCCNC2)n1 (single isomer, unassigned; (+)) [listing 2 of 2 here]	0.23 µM	0.03 µM	0.0052 µM	6.77							
C=CCn1ncc(C2CCCNC2)n1 (single isomer, unassigned; (+))					4.2	1.6	> 260 µmol/kg	> 260 µmol/kg	> 260 µmol/kg		
C=CCn1ncc(C2CCCNC2)n1 (racemic)					36	3	> 350 µmol/kg	320 µmol/kg	> 350 µmol/kg		
CCCCN1CCC=C(c2nnn(CC)n2)C1			0.34 µM	5.85							
CCn1nnc(C2CCCNC2)n1 (racemic)			0.23 µM	5.96							
CN1CCCC(c2nnn(C)n2)C1 (racemic)			1.2 µM	5.32							

Second part, led by results:

Ki [1]	Ki [2]	Ki [3]	pKi [4]	Ratio (Rattus norvegicus [5])	Ratio (Rattus norvegicus [6])	Structure (SMILES)	ED50 [7]	ED50 [8]	ED50 [9]	pEC50 [10]	pEC50 [11]
0.13 µM	0.11 µM	0.016 µM	7.59	8.1	4.2	CCCCCn1nnc(C2=CCCN(C)C2)n1					
0.1 µM	0.22 µM	0.052 µM	7.49	1.9	6.9	CCCCCCn1nnc(C2=CCCN(C)C2)n1					
		0.033 µM	7.40			C=Cn1ncc(C2=CCCN(C)C2)n1					
0.038 µM	0.075 µM	0.071 µM	7.57	0.5	2.8	CCCCCCCCn1nnc(C2=CCCN(C)C2)n1					
0.53 µM	0.27 µM	0.085 µM	7.08	6.2	3.2	CC(C)n1nnc(C2=CCCN(C)C2)n1					
		0.318 µM	5.77			CCn1nncc1C1=CCCN(C)C1					
		0.18 µM	6.05			CC1CC=C(c2nnn(C)n2)CN1 (configuration not stated)					
		0.031 µM	7.52			C#CCn1ncc(C2=CC(C)CNC2)n1 (configuration not stated)					
		0.069 µM	6.74			CC1C=C(c2nnn(C)n2)CNC1 (configuration not stated)					
		0.3 µM	6.57			CCn1nnc(C2=CCCN(C(C)C)C2)n1					
		0.078 µM	6.85			CCN1CCC=C(c2nnn(CC)n2)C1					
0.23 µM	0.09 µM	0.092 µM	6.92	2.5	0.8	C=Cn1nnc(C2=CCCN(C)C2)n1					
		0.99 µM	6.11			CCn1cc(C2=CCCN(C)C2)nn1					
		0.57 µM	6.02			CC1=C(c2nnn(C)n2)CNCC1					
0.57 µM	0.09 µM	0.00034 µM	6.30	1700	0.2	Cn1ncc(C2=CCCNC2)n1					
0.25 µM	0.13 µM	0.0049 µM	7.00	51	1.3	CCCCn1ncc(C2=CCCNC2)n1					
		0.45 µM	6.05			CCCN1CCC=C(c2nnn(CC)n2)C1					
0.1 µM	0.18 µM	0.0028 µM	7.24	36	3.2	CCCn1nnc(C2=CCCN(C)C2)n1					
0.14 µM	0.046 µM	0.013 µM	7.68	11	2.2	C=CCn1nnc(C2=CCCN(C)C2)n1					
0.043 µM	0.032 µM	0.0047 µM	8.20	9.1	5.1	C=CCn1ncc(C2=CCCN(C)C2)n1					
0.047 µM	0.038 µM	0.0026 µM	7.82	18	2.5	CCCn1ncc(C2=CCCN(C)C2)n1					
0.041 µM	0.022 µM	0.0016 µM	8.11	26	2.9	C#CCn1ncc(C2=CCCN(C)C2)n1					
0.23 µM	0.1 µM	0.0045 µM	7.36	51	2.3	C#CCn1nnc(C2=CCCN(C)C2)n1					
		0.0045 µM	5.87			Cn1nnc(C2=CCCNC2)n1					
0.79 µM	0.23 µM	0.0061 µM	6.60	130	0.9	CN1CCC=C(c2nnn(C)n2)C1					
0.27 µM	0.21 µM	0.0061 µM	7.11	44	2.7	CCCn1ncc(C2=CCCNC2)n1					
		5.4 µM	4.62			CN1CCC=C(c2nnnn2C)C1					
